The test system of one data set is Human respirovirus 3. Description: Antiviral activity against Parainfluenza virus type 3 infected in human Hep2 cells assessed as inhibition of virus-induced cytopathogenic effect. In kind it is functional, organism-based. Conditions: Human respirovirus 3, HEp-2. An outline of the steps:
(§1)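 Run in 96-well plates on Hep-2 cell monolayers, with ribavirin as positive control and an untreated infection control. Para3 virus suspension was added and CPE was scored under an inverted microscope. IC50 was the concentration that reduced CPE by 50% relative to virus control. TC50 was the concentration giving 50% cytotoxic effect.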
(In general: Damage to the host cells serves as the signal in cytopathic effect assays.)

A short description of data set [1]: Therapeutic index, ratio of TC50 for human Hep2 cells to IC50 for Parainfluenza virus type 3. The conditions noted are these: read-out: TI. Format: cell-based, HEp-2. An outline of the steps:
as §1

Data set [2] in a line: Cytotoxicity against human Hep2 cells. In kind it is cell-based, HEp-2. Conditions: read-out: LC50 (the source's name).

Among the data in ChEMBL document CHEMBL1156352, “New antiviral cassane furanoditerpenes from Caesalpinia minax” (J Nat Prod, 2001) are IC50, selectivity ratio and CC50 values, retold here.

Values after ≈ are worked out from the molar mass of the structure shown.

What is called IC50 is the concentration that gives 50% inhibition. With `C=C1c2ccoc2C[C@H]2[C@H]1[C@@H](OC(C)=O)[C@H](OC(C)=O)[C@@]1(O)C(C)(C)CC[C@H](OC(C)=O)[C@]21C` [CAESALAMIN C], in the data set with Human respirovirus 3, the concentration for half-maximal inhibition (IC50) worked out at 8.2 µg/mL (≈ 17.3 µM). Moreover, the selectivity ratio in data set [1] was 23.9. Also, in data set [2], the CC50 was 196 µg/mL (≈ 414 µM).

Consider `CC(=O)O[C@@H]1[C@@H]2[C@H](Cc3occc3[C@]2(C)O)[C@@]2(C)[C@@H](OC(C)=O)CCC(C)(C)[C@]2(O)[C@H]1OC(C)=O` [CAESALMIN D], for which, in the data set on Human respirovirus 3, the IC50 came out at 9.6 µg/mL (≈ 19.5 µM). In addition, the selectivity ratio in data set [1] stood at 19.1. In addition, the CC50 in data set [2] was 182 µg/mL (≈ 370 µM).

Consider `CC(=O)O[C@@H]1[C@@H]2[C@H](Cc3occc3[C@@]2(C)O)[C@@]2(C)[C@@H](OC(C)=O)CCC(C)(C)[C@]2(O)[C@H]1OC(C)=O` [CAESALMIN E], for which, in the data set on Human respirovirus 3, the IC50 was found to be 10.3 µg/mL (≈ 20.9 µM). Besides, in data set [1], the selectivity ratio was found to be 16. The CC50 in data set [2] is 165 µg/mL (≈ 335 µM).

With `CO[C@]1(C)c2ccoc2C[C@H]2C1[C@@H](OC(C)=O)[C@H](OC(C)=O)[C@@]1(O)C(C)(C)CC[C@H](OC(C)=O)[C@]21C` (stereo partly drawn) [CAESALMIN F], the IC50 with Human respirovirus 3 amounted to 7.8 µg/mL (≈ 15.4 µM). In data set [1], the selectivity ratio stood at 17.5. For the same compound, the CC50 in data set [2] was found to be 136 µg/mL (≈ 269 µM).

For the compound `CC1(C)CC[C@H](O)[C@]2(C)[C@H]3Cc4occc4[C@H]4C(=O)O[C@@H](C[C@@]12O)[C@@H]43` [CAESALMIN G], the IC50 in the data set on Human respirovirus 3 turned out to be 14.8 µg/mL (≈ 42.7 µM). Also, in data set [1], the selectivity ratio worked out at 3. For the same compound, in data set [2], the CC50 stood at 44.7 µg/mL (≈ 129 µM).

Turning to `CC[C@H](/C=C/[C@@H](C)[C@H]1CC[C@H]2[C@@H]3CC=C4C[C@@H](O)CC[C@]4(C)[C@H]3CC[C@]12C)C(C)C` [STIGMASTEROL], in the data set with Human respirovirus 3, the IC50 was found to be 37.5 µg/mL (≈ 90.9 µM). Further, in data set [1], the selectivity ratio turned out to be 3.6. Also, the CC50 in data set [2] stood at 137 µg/mL (≈ 331 µM).
